Experimental data as given in ChEMBL document CHEMBL3232854, “Agonists for the adenosine A1 receptor with tunable residence time. A Case for nonribose 4-amino-6-aryl-5-cyano-2-thiopyrimidines” (J Med Chem, 2014).

Experiments:
[1] = molecular target: T1, Adenosine receptor A1 (Homo sapiens) (UniProt P30542); assay: Ratio for displacement of [3H]DPCPX from human adenosine A1 receptor expressed in CHO cell membranes at 10 times Ki after 15 mins by dual-point competition association assay to ratio for displacement of [3H]DPCPX from human adenosine A1 receptor expressed in CHO cell membranes 10 times Ki after 120 mins by dual-point competition association assay
T1 sequence (whole entry): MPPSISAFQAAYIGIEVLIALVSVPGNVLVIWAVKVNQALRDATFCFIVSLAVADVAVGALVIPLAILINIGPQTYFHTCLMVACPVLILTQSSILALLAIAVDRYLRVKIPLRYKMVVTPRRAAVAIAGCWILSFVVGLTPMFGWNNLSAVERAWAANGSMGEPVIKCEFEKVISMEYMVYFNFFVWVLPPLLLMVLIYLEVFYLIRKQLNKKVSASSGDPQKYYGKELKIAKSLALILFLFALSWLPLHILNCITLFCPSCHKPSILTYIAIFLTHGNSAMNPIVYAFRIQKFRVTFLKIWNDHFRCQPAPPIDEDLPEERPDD

Adenosine receptor A1 [2] = molecular target: T2, Adenosine receptor A1 (Homo sapiens, UniProt P30542); assay: Displacement of [3H]DPCPX from human adenosine A1 receptor expressed in CHO cell membranes after 1 hr by beta scintillation counting analysis
T2 sequence (P30542 whole entry): T1 sequence (whole entry)
Outline: (§1)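 Membranes from CHO cells stably expressing human A1 receptor (5 μg protein) incubated with [3H]DPCPX in 25 mM Tris-HCl pH 7.4, 5 mM MgCl2, 0.1% CHAPS, 1 h at 25 °C; nonspecific binding with 100 μM CPA; GF/B filtration, three ice-cold washes, scintillation counting. Single 1 μM points from ≥2 experiments in duplicate; Ki by nonlinear regression (radioligand KD 1.6 nM), ≥3 experiments in duplicate.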

[3] = molecular target: T1, Adenosine receptor A1 (Homo sapiens); assay: Displacement of [3H]DPCPX from human adenosine A1 receptor expressed in CHO cell membranes assessed as residence time on receptor at 10 times Ki after 90 mins by competition association assay
[4] = molecular target: T3, Adenosine receptor A3 (Homo sapiens) (UniProt P0DMS8); assay: Displacement of [3H]PSB11 from human adenosine A3 receptor expressed in CHO cell membranes at 1 uM after 2 hrs by beta scintillation counting analysis relative to control
T3 sequence (whole entry): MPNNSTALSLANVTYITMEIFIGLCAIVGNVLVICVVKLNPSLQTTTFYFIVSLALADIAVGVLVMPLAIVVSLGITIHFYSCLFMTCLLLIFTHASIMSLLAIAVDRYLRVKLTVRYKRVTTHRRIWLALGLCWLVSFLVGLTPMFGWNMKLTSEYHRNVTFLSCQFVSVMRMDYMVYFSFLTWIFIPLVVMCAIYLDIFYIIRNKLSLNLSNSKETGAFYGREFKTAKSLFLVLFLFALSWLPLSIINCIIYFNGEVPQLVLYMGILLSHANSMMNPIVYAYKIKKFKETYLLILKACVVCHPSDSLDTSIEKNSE
Outline: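 CHO membranes stably expressing human A3 receptor (45 μg protein) incubated with [3H]PSB11 and 1 μM compound in 50 mM Tris-HCl pH 8.0, 10 mM MgCl2, 1 mM EDTA, 0.01% CHAPS, 2 h at 25 °C; nonspecific binding with 100 μM NECA; filtration, washes without CHAPS, scintillation counting; ≥2 experiments in duplicate.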

[5] = molecular target: Adenosine receptor A2a (Homo sapiens) (UniProt P29274); assay: Displacement of [3H]ZM241385 from human adenosine A2A receptor expressed in HEK293 cell membranes at 1 uM after 2 hrs by beta scintillation counting analysis relative to control
Sequence of Adenosine receptor A2a (Homo sapiens) (P29274 whole entry): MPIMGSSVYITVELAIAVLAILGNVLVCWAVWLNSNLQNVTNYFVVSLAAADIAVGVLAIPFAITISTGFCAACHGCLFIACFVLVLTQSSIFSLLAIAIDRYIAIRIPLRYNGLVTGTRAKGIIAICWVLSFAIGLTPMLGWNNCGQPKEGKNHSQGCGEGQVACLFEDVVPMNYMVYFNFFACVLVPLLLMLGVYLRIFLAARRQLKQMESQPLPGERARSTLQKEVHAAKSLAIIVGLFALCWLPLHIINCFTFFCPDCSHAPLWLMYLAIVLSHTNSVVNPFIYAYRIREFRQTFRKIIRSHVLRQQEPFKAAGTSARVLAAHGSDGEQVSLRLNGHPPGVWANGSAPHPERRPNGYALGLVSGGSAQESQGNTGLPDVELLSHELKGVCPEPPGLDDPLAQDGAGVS
Outline: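 HEK 293 membranes stably expressing human A2A receptor (25 μg protein) incubated with [3H]ZM241385 in 50 mM Tris-HCl pH 7.4, 2 h at 25 °C; compounds at 1 μM; nonspecific binding with 100 μM CPA; GF/B filtration, ice-cold washes, scintillation counting; ≥2 experiments in duplicate.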

Adenosine receptor A1 [6] = molecular target: T2, Adenosine receptor A1; assay: Agonist activity human adenosine A1 receptor expressed in CHO cell membranes assessed as stimulation of [35S]GTPgammaS binding preincubated for 30 mins followed by radioligand addition measured after 90 mins by beta scintillation counting analysis; assay type: functional
[7] = molecular target: T4, Adenosine receptor A2b (Homo sapiens) (UniProt P29275); assay: Displacement of [3H]PSB603 from human adenosine A2B receptor expressed in CHO cell membranes at 1 uM after 2 hrs by beta scintillation counting analysis relative to control
T4 sequence (whole entry): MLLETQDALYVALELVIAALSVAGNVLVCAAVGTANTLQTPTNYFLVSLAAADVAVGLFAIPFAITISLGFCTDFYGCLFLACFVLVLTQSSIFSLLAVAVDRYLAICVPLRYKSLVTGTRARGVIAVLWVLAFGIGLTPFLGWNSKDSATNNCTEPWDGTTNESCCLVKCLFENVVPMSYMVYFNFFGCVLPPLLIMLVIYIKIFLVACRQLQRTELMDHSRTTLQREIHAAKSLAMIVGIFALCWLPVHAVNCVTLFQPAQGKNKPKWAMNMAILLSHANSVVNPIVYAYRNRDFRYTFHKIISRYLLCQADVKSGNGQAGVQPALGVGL

[8] = molecular target: T1, Adenosine receptor A1 (Homo sapiens); assay: Agonist activity human adenosine A1 receptor expressed in CHO cell membranes assessed as stimulation of [35S]GTPgammaS binding preincubated for 30 mins followed by radioligand addition measured after 90 mins by beta scintillation counting analysis relative to N6-cyclopentyladenosine; assay type: functional
Adenosine receptor A1 [9] = molecular target: T2, Adenosine receptor A1; assay: Agonist activity at adenosine A1 receptor (unknown origin) expressed in CHO cells assessed as […] in intracellular cAMP level by RIA; assay type: functional, cell-based
Adenosine receptor A1 [10] = molecular target: T2, Adenosine receptor A1; assay: Agonist activity at human adenosine A1 receptor expressed in HEK293 cells assessed as […] in intracellular cAMP level after 30 mins by EIA; assay type: functional, cell-based
[11] = molecular target: T1, Adenosine receptor A1 (Homo sapiens); assay: Displacement of [3H]DPCPX from human adenosine A1 receptor expressed in CHO cell membranes at 1 uM after 1 hr by beta scintillation counting analysis relative to control; outline: as §1
Adenosine receptor A2b = molecular target: T5, Adenosine receptor A2b (Homo sapiens, UniProt P29275); assay: Displacement of [3H]PSB603 from human adenosine A2B receptor expressed in CHO cell membranes after 2 hrs by beta scintillation counting analysis
T5 sequence (P29275 whole entry): T4 sequence (whole entry)

[12] = molecular target: T1, Adenosine receptor A1 (Homo sapiens); assay: Agonist activity human adenosine A1 receptor expressed in CHO cell membranes assessed as stimulation of [35S]GTPgammaS binding at 100 times Ki preincubated for 30 mins followed by radioligand addition measured after 90 mins by beta scintillation counting analysis relative to N6-cyclopentyladenosine; assay type: functional

SMILES | Ratio [1] | Ki (Adenosine receptor A1 [2]) [nM] | TIME [3] [h] | further results
N#Cc1c(N)nc(SCc2csc(-c3ccc(C(F)(F)F)cc3)n2)nc1-c1ccc2c(c1)OCO2 | 1.2 | 18 |  | 
N#Cc1c(N)nc(SCc2csc(-c3ccc(Cl)cc3)n2)nc1-c1ccc2c(c1)OCO2 | 1.64 | 14 | 0.857 | inhibition [4]: 4.5%; inhibition [5]: 4.5%; EC50 (Adenosine receptor A1 [6]): 4.9 nM; inhibition [7]: 0%; Emax [8]: 71%
N#Cc1c(N)nc(SCc2csc(-c3ccc(Cl)cc3)n2)nc1-c1ccc(OCCO)cc1 | 1.18 | 4.8 |  | inhibition [4]: 3%; inhibition [5]: 10%; EC50 (Adenosine receptor A1 [6]): 12 nM; inhibition [7]: 3.5%; Emax [8]: 99%
N#Cc1c(N)nc(SCc2csc(-c3cccc(Cl)c3)n2)nc1-c1ccc2c(c1)OCO2 | 1.24 | 42 | 0.5 | 
CCN(CC)CCN1CCN(C(=O)CCc2cccc(CSc3nc(N)c(C#N)c(-c4ccc(NC(C)=O)cc4)n3)n2)CC1 |  |  |  | EC50 (Adenosine receptor A1 [10]): 1 nM
Cc1ccc(-c2nc(SCc3csc(-c4ccc(Cl)cc4)n3)nc(N)c2C#N)cc1 |  |  |  | inhibition [11]: 44%
N#Cc1c(N)nc(SCc2csc(-c3ccc(Cl)cc3)n2)nc1-c1ccc(O)cc1 | 0.99 | 15 |  | 
N#Cc1c(N)nc(SCc2c[nH]cn2)nc1-c1ccc2c(c1)OCO2 | 1.15 | 83 |  | 
N#Cc1c(N)nc(SCc2csc(-c3ccc(Cl)cc3)n2)nc1-c1ccccc1 | 1.24 | 8.9 | 0.538 | 
N#Cc1c(N)nc(SCc2csc(-c3ccc([N+](=O)[O-])cc3)n2)nc1-c1ccc2c(c1)OCO2 | 0.95 | 11 |  | 
N#Cc1c(N)nc(SCc2csc(N3CCOCC3)n2)nc1-c1ccc2c(c1)OCO2 | 0.81 | 1.9 | 0.02 | inhibition [4]: 18%; inhibition [5]: 21%; EC50 (Adenosine receptor A1 [6]): 1.8 nM; inhibition [7]: 12%; Emax [8]: 65%
N#Cc1c(N)nc(SCc2csc(-c3ccccc3Cl)n2)nc1-c1ccc2c(c1)OCO2 | 1.29 | 75 | 0.588 | 
CCOc1ccc(-c2nc(SCc3csc(-c4ccc(Cl)cc4)n3)nc(N)c2C#N)cc1 |  |  |  | inhibition [11]: 49%
N#Cc1c(N)nc(SCc2cscn2)nc1-c1ccc2c(c1)OCO2 | 0.93 | 9.7 |  | Ki (Adenosine receptor A2b): 42 nM; inhibition [4]: 35%; inhibition [5]: 31%; Emax [12]: 27%
N#Cc1c(N)nc(SCc2coc(-c3cccc(F)c3)n2)nc1-c1ccc2c(c1)OCO2 | 1.24 | 15 | 0.0508 | 
N#Cc1c(N)nc(SCc2coc(-c3ccc(Cl)cc3)n2)nc1-c1ccc2c(c1)OCO2 | 1.17 | 15 |  | 
N#Cc1c(N)nc(SCc2csc(-c3ccc(Cl)c(Cl)c3)n2)nc1-c1ccc2c(c1)OCO2 |  |  |  | inhibition [11]: 23%
N#Cc1c(N)nc(SCc2csc(-c3ccccc3)n2)nc1-c1ccc2c(c1)OCO2 | 1.1 | 2.4 |  | inhibition [4]: 24%; inhibition [5]: -2%; EC50 (Adenosine receptor A1 [6]): 4.6 nM; inhibition [7]: 20%; Emax [8]: 84%
COc1ccc(-c2nc(SCc3csc(-c4ccc(Cl)cc4)n3)nc(N)c2C#N)cc1 |  |  |  | inhibition [11]: 73%
CN(C)c1ccc(-c2nc(SCc3csc(-c4ccc(Cl)cc4)n3)nc(N)c2C#N)cc1 |  | 233 |  | 

The next lines start with results.

Ratio [1] | Ki (Adenosine receptor A1 [2]) [nM] | TIME [3] [h] | SMILES | further results
1.17 | 6.3 |  | N#Cc1c(N)nc(SCc2csc(C3CCCCC3)n2)nc1-c1ccc2c(c1)OCO2 | 
1.4 | 9.9 | 1.06 | N#Cc1c(N)nc(SCc2csc(-c3ccc(I)cc3)n2)nc1-c1ccc2c(c1)OCO2 | inhibition [4]: 9%; inhibition [5]: 2.5%; EC50 (Adenosine receptor A1 [6]): 9.5 nM; inhibition [7]: 7.5%; Emax [8]: 82%
1.46 | 12 | 0.375 | N#Cc1c(N)nc(SCc2csc(-c3ccccc3F)n2)nc1-c1ccc2c(c1)OCO2 | 
1.15 | 3.1 |  | Cc1ccc(-c2nc(CSc3nc(N)c(C#N)c(-c4ccc5c(c4)OCO5)n3)cs2)cc1 | 
1.01 | 20 |  | N#Cc1c(N)nc(SCc2coc(-c3ccc(F)cc3)n2)nc1-c1ccc2c(c1)OCO2 | 
1.42 |  |  | N#Cc1c(N)nc(SCc2csc(-c3ccc(Cl)cc3)n2)c(C#N)c1-c1ccc(OCCO)cc1 [CAPADENOSON] | EC50 (Adenosine receptor A1 [9]): 0.1 nM
1.24 | 14 | 0.55 | N#Cc1c(N)nc(SCc2csc(-c3cccc(F)c3)n2)nc1-c1ccc2c(c1)OCO2 | 
1.22 | 6.7 | 0.575 | N#Cc1c(N)nc(SCc2csc(-c3ccc(F)cc3)n2)nc1-c1ccc2c(c1)OCO2 | 
1.67 | 5.2 | 0.983 | N#Cc1c(N)nc(SCc2csc(-c3ccc(Br)cc3)n2)nc1-c1ccc2c(c1)OCO2 | inhibition [4]: -1.8%; inhibition [5]: 2.9%; EC50 (Adenosine receptor A1 [6]): 4.6 nM; inhibition [7]: 1.7%; Emax [8]: 60%
 | 185 |  | N#Cc1c(N)nc(SCc2csc(-c3ccc(Cl)cc3)n2)nc1-c1ccc(OC(F)(F)F)cc1 | 
0.97 | 14 |  | CC(=O)Nc1ccc(-c2nc(SCc3csc(-c4ccc(Cl)cc4)n3)nc(N)c2C#N)cc1 | inhibition [4]: 5.5%; inhibition [5]: 44%; EC50 (Adenosine receptor A1 [6]): 3.9 nM; inhibition [7]: 2.5%; Emax [8]: 112%
1 | 1.8 |  | COc1ccc(-c2nc(CSc3nc(N)c(C#N)c(-c4ccc5c(c4)OCO5)n3)cs2)cc1 | inhibition [4]: 11%; inhibition [5]: 3.2%; EC50 (Adenosine receptor A1 [6]): 1.9 nM; inhibition [7]: 3.5%; Emax [8]: 104%
0.93 | 2.5 |  | N#Cc1c(N)nc(SCc2csc(-c3ccc4c(c3)OCO4)n2)nc1-c1ccc2c(c1)OCO2 | 
